Screens: PubChem, Johns Hopkins Ion Channel Center
TRPC4 potent: TRPC4 (mouse) allosteric potentiation | Q9QUQ5 | HEK293 TRPC4beta/mu-opioid, DAMGO EC20, Fluo-4 Ca2+ flux; stronger effect = higher value | B-score at 10 µM | 310,000 tested, 0.42% active | AID 2227;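 active = B-score of calcium response area above 5 SD of library B-scores, with initial fluorescence ratio within 5 SD of library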;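 note: B-score of integrated fluorescence ratio over time as area under calcium response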
TRPC4 inh: inhibitors of mouse TRPC4 channel. Q9QUQ5. HEK293 TRPC4beta/mu-opioid, DAMGO-evoked Fluo4 calcium flux; stronger effect = lower value. B-score at 10 µM. 300,000 tested, 0.39% active. AID 2247;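 active = B-score over 3 SD under the library average, no early fluorescence shift, positive overall ratio signal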
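material = TRPC4beta/mu-opioid receptor HEK293 cell line | probe or stimulus = sequential submaximal and maximal DAMGO stimulation | compound dosing = one concentration per compound | measured by = Fluo4 Ca2+ flux fluorescence | evaluation = integrated fluorescence ratio relative to baseline, converted to per-well B score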
TRPC6 inhibitor: inhibitors of mouse TRPC6 channel. Q61143. HEK293-TRPC6, membrane potential dye, ACh-evoked depolarization; stronger effect = lower value. B-score at 10 µM. 310,000 tested, 1.1% active;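 active = B-score under library mean minus 3 SD, initial fluorescence not abnormally high, positive integrated signal ratio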;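 note: B-score derived from integrated fluorescence ratio over the kinetic read; more negative B-score means stronger inhibition of depolarization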
Target sequence (Q61143 whole entry, looked up): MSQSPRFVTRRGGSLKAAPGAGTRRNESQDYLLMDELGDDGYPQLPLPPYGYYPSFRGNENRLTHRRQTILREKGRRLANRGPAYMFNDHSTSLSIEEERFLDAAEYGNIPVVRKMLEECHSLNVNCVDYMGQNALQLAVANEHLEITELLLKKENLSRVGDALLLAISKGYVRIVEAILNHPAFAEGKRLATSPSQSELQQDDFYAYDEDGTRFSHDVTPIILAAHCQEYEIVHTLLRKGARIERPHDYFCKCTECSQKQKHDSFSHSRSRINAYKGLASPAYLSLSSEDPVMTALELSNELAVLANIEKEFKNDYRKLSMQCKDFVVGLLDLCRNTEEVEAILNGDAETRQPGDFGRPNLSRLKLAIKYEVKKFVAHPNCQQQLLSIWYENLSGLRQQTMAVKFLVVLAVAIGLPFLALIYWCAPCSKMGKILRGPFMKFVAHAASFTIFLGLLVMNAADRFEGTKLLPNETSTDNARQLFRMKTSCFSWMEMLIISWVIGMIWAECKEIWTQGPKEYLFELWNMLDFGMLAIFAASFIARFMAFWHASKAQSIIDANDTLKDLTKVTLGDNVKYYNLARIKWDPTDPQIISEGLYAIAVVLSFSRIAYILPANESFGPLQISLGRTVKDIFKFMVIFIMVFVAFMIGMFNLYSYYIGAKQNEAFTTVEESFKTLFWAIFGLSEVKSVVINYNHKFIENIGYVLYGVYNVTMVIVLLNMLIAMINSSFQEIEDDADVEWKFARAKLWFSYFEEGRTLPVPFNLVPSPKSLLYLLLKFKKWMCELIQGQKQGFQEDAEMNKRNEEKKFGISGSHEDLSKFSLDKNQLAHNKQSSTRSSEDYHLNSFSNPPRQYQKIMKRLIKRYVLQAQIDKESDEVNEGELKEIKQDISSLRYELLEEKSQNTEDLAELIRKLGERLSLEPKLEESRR
TRPC6 activator: mouse TRPC6 channel activation; B-score at 10 µM; AID 2550; 310,000 tested, 0.13% active; HEK293-TRPC6 membrane potential dye fluorescence; stronger effect = higher value;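 active = B-score of the integrated fluorescence ratio above library mean plus 3 SD, and starting fluorescence ratio within library mean plus 5 SD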;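 note: higher score means more depolarization so channel activation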
TRPC4 agonist: activators of mouse TRPC4 channel. Q9QUQ5. HEK293 TRPC4beta/mu-opioid, Fluo4 calcium fluorescence; stronger effect = higher value. AID 2237. B-score at 10 µM. 310,000 tested, 0.49% active;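 active = B-score above 5 SD of library B-scores, and initial fluorescence ratio not above library mean plus 5 SD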;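 note: positive B-score marks a calcium rise read as TRPC4 activation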
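Material: HEK293 stable line with TRPC4beta plus mu-opioid receptor; technique: Fluo4 calcium-sensitive dye fluorescence, kinetic, 1 Hz baseline; timing: Fluo4 dye loading 45 min at room temperature, 110 s recording; controls: assay buffer as low control, maximal DAMGO as high control; read-out: integrated baseline-normalised fluorescence ratio, converted to per-well B score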
* hit, by the source's call. A selection: hits, their analogues and other compounds. The true share with any hit is near 2.3%.

How did Cc1ccc(C(=O)C(c2ccccc2)N2Cc3ccccc3C2=N)cc1 (stereo not given) do in these assays?
TRPC4 potent: inactive; TRPC4 inh: inactive; TRPC6 inhibitor: inactive; TRPC6 activator: inactive; TRPC4 agonist: 210*

What do the screens show for `O=C(Cn1nc(-c2ccccc2)ccc1=O)NCCN1CCN(Cc2ccccc2)CC1`?
TRPC4 potent: 19*; TRPC4 inh: inactive; TRPC6 inhibitor: inactive; TRPC6 activator: inactive; TRPC4 agonist: inactive

How did COc1ccc(N2CCN(CC(O)COc3ccccc3[N+](=O)[O-])CC2)cc1 (stereo not given) do in these assays?
TRPC4 potent: inactive; TRPC4 inh: inactive; TRPC6 inhibitor: inactive; TRPC6 activator: inactive; TRPC4 agonist: inactive

How did COc1ccc(C(CNC(=O)Cc2ccc(-c3ccccc3)cc2)N(C)C)cc1 (stereo not given) do in these assays?
TRPC4 potent: inactive; TRPC4 inh: inactive; TRPC6 inhibitor: inactive; TRPC6 activator: inactive; TRPC4 agonist: 202*

What do the screens show for `COc1ccccc1NC(=O)C1CCCN(S(=O)(=O)c2ccccc2)C1` (stereo not given)?
TRPC4 potent: inactive; TRPC4 inh: inactive; TRPC6 inhibitor: inactive; TRPC6 activator: inactive; TRPC4 agonist: inactive

How did COc1c[nH]n(-c2ccccc2)c(=O)c1=O do in these assays?
TRPC4 potent: inactive; TRPC4 inh: inactive; TRPC6 inhibitor: inactive; TRPC6 activator: inactive; TRPC4 agonist: inactive

What do the screens show for `CCCCN(C)CCNC(=O)C1CCN(S(=O)(=O)c2cccc3nsnc23)CC1`?
TRPC4 potent: 11*; TRPC4 inh: inactive; TRPC6 inhibitor: inactive; TRPC6 activator: inactive; TRPC4 agonist: inactive

What do the screens show for `CCc1ccccc1Nc1nc2ccccc2n1CC`?
TRPC4 potent: inactive; TRPC4 inh: inactive; TRPC6 inhibitor: inactive; TRPC6 activator: inactive; TRPC4 agonist: inactive

Results for CCCCN(CC)CCNC(=O)c1cc2c(=O)n(C)c3ccccc3c2s1 ?
TRPC4 potent: 16*; TRPC4 inh: inactive; TRPC6 inhibitor: inactive; TRPC6 activator: inactive; TRPC4 agonist: inactive

What do the screens show for `CNC(=S)N1N=C(c2ccc(C)cc2)CC1c1cc(OC)ccc1OC` (stereo not given)?
TRPC4 potent: 17*; TRPC4 inh: inactive; TRPC6 inhibitor: inactive; TRPC6 activator: inactive; TRPC4 agonist: inactive

Results for CCc1nnc(NS(=O)(=O)c2ccc(NC(=O)c3cccc(OC)c3)cc2)s1 ?
TRPC4 potent: inactive; TRPC4 inh: inactive; TRPC6 inhibitor: inactive; TRPC6 activator: inactive; TRPC4 agonist: inactive

Results for Cc1c(Br)c([N+](=O)[O-])nn1CC(=O)N1CCc2ccccc2C1 ?
TRPC4 potent: inactive; TRPC4 inh: inactive; TRPC6 inhibitor: inactive; TRPC6 activator: inactive; TRPC4 agonist: inactive

How did CN1C(=O)C2(Nc3ccccc3-c3nc4ccccc4n32)c2ccccc21 (stereo not given) do in these assays?
TRPC4 potent: inactive; TRPC4 inh: -6*; TRPC6 inhibitor: inactive; TRPC6 activator: inactive; TRPC4 agonist: inactive

What do the screens show for `O=S(=O)(c1cccs1)N1CCN(c2ccnc3cc(Cl)ccc23)CC1`?
TRPC4 potent: 11*; TRPC4 inh: inactive; TRPC6 inhibitor: inactive; TRPC6 activator: inactive; TRPC4 agonist: inactive

What do the screens show for `Cn1c2c(c(=O)n(C)c1=O)C(C(F)(F)F)(C(F)(F)F)N=C(CCC1CCCCC1)N2`?
TRPC4 potent: 11*; TRPC4 inh: inactive; TRPC6 inhibitor: inactive; TRPC6 activator: inactive; TRPC4 agonist: inactive

What do the screens show for `CC(C)(C)C(=O)Nc1sc2c(c1C#N)CCN(Cc1ccccc1)C2`?
TRPC4 potent: inactive; TRPC4 inh: inactive; TRPC6 inhibitor: inactive; TRPC6 activator: 13*; TRPC4 agonist: inactive

How did COc1ccc(CN2CCN(Cc3ccc(C(F)(F)F)cc3)CC2)c(OC)c1 do in these assays?
TRPC4 potent: inactive; TRPC4 inh: -6*; TRPC6 inhibitor: inactive; TRPC6 activator: inactive; TRPC4 agonist: inactive

What do the screens show for `O=C(Nc1ccc(Cl)c(Cl)c1)c1cccc(S(=O)(=O)NCc2cccnc2)c1`?
TRPC4 potent: inactive; TRPC4 inh: inactive; TRPC6 inhibitor: inactive; TRPC6 activator: inactive; TRPC4 agonist: inactive

How did Cc1ccccc1OCCCCCn1ccnc1 do in these assays?
TRPC4 potent: inactive; TRPC4 inh: inactive; TRPC6 inhibitor: inactive; TRPC6 activator: inactive; TRPC4 agonist: 61*

What do the screens show for `Cc1ccc(C)c(NC(=S)NCC(c2ccccc2)N(C)C)c1` (stereo not given)?
TRPC4 potent: inactive; TRPC4 inh: inactive; TRPC6 inhibitor: inactive; TRPC6 activator: inactive; TRPC4 agonist: 180*

How did COCCn1c(SCc2ccc(F)cc2)nc2ccccc2c1=O do in these assays?
TRPC4 potent: inactive; TRPC4 inh: -6*; TRPC6 inhibitor: inactive; TRPC6 activator: inactive; TRPC4 agonist: inactive

Results for CC1CC(C)CN(CCCNC(=O)c2cn(C)c3ccc(S(=O)(=O)N4CCCC4)cc3c2=O)C1 (stereo not given) ?
TRPC4 potent: inactive; TRPC4 inh: inactive; TRPC6 inhibitor: inactive; TRPC6 activator: inactive; TRPC4 agonist: 55*

Results for N=c1ccn(Cc2ccc(Cl)cc2)cc1 ?
TRPC4 potent: inactive; TRPC4 inh: inactive; TRPC6 inhibitor: inactive; TRPC6 activator: inactive; TRPC4 agonist: inactive

Results for CCc1cccc(CC)c1NC(=O)CN1CCc2cc(OC)c(OC)cc2C1 ?
TRPC4 potent: inactive; TRPC4 inh: inactive; TRPC6 inhibitor: inactive; TRPC6 activator: inactive; TRPC4 agonist: inactive

How did COc1ccc(CNCCCC(=O)Nc2c(Cl)ccc(C)c2Cl)cc1OC do in these assays?
TRPC4 potent: inactive; TRPC4 inh: inactive; TRPC6 inhibitor: inactive; TRPC6 activator: inactive; TRPC4 agonist: inactive

How did O=C(Nc1ccccc1Oc1cccnc1)C1CCCN(Cc2cccc(Cl)c2)C1 (stereo not given) do in these assays?
TRPC4 potent: inactive; TRPC4 inh: -6*; TRPC6 inhibitor: inactive; TRPC6 activator: inactive; TRPC4 agonist: inactive

How did Cc1cc(Nc2cccc(Cl)c2)c2ccccc2n1 do in these assays?
TRPC4 potent: inactive; TRPC4 inh: inactive; TRPC6 inhibitor: inactive; TRPC6 activator: inactive; TRPC4 agonist: inactive

Results for Cn1c(=O)c2sccc2n2c(CCCC(=O)NC3CCN(Cc4ccccc4)CC3)nnc12 ?
TRPC4 potent: 14*; TRPC4 inh: inactive; TRPC6 inhibitor: inactive; TRPC6 activator: inactive; TRPC4 agonist: inactive

Results for O=[N+]([O-])c1ccc(Sc2nnnn2-c2ccccc2)nc1 ?
TRPC4 potent: inactive; TRPC4 inh: inactive; TRPC6 inhibitor: inactive; TRPC6 activator: inactive; TRPC4 agonist: inactive

Results for C=CCc1cc(/C=C2/NC(=O)N(CC)C2=O)cc(OCC)c1OCc1ccc(C(=O)O)cc1 ?
TRPC4 potent: inactive; TRPC4 inh: inactive; TRPC6 inhibitor: inactive; TRPC6 activator: inactive; TRPC4 agonist: inactive

Results for CC1CCCN(C2=C(NS(=O)(=O)c3ccc(Br)cc3)C(=O)c3ccccc3C2=O)C1 (stereo not given) ?
TRPC4 potent: 16*; TRPC4 inh: inactive; TRPC6 inhibitor: inactive; TRPC6 activator: inactive; TRPC4 agonist: inactive
